Data set [1] relates to L1210. Description: Antileukemic activity against ip implanted mouse L1210 cells in C3H/DBA2 F1 hybrid hybrid mouse assessed as increase life span treated ip after 24 hrs after tumor inoculation and continued for 5 days. The format is functional. The method, boiled down:
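10^5 L1210 cells implanted ip in 18.5-22.5-g C3H/DBA2 F1 hybrid mice. Drug given ip from 24 h after inoculation, continuing for 5 days, each dose in 0.2 mL. Dose levels spaced at 0.18 log intervals, six mice per dose, one control group per six test groups. Read-out is life extension; 50-day survivors counted as cures.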

The nature of data set [2]: Retardation factor, Rm of the compound by reversed phase partition chromatography. The format is physicochemical.
The next data set has as its system Mus musculus. The data set is described as follows: Toxicity in sc implanted mouse L1210 cells allografted C3H/DBA2 F1 hybrid hybrid mouse assessed as optimum dose required to increase life span treated ip after 24 hrs after tumor inoculation and continued for 5 days. Type of data set: organism-based. The settings on record: in vivo. In short, it runs like this:
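10^5 L1210 cells implanted sc above the right axilla in 18.5-22.5-g C3H/DBA2 F1 hybrid mice. Ip dosing (0.2 mL per dose) ran daily for 5 days from 24 h. Dilution series at 0.18 log intervals, with the median dose set at the earlier ip L1210 optimum. Six mice per dose, one control group per six test groups. Tests were repeated until the highest dose was toxic and the lowest clearly suboptimal.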

Data set [3] deals with L1210. The data set is described as follows: Antileukemic activity against sc implanted mouse L1210 cells in C3H/DBA2 F1 hybrid hybrid mouse assessed as increase life span treated ip after 24 hrs after tumor inoculation and continued for 5 days. The format is functional. The method, boiled down: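 10^5 L1210 cells implanted sc above the right axilla in 18.5-22.5-g C3H/DBA2 F1 hybrid mice. Drug given ip (0.2 mL) from 24 h for 5 days. Dilution series at 0.18 log intervals, centred on the optimum ip L1210 dose. Top dose had to show toxicity and lowest dose had to be suboptimal, otherwise the test was repeated. Read-out is life extension.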

The values below come from ChEMBL document CHEMBL3272270, “Potential antitumor agents. 23. 4'-(9-Acridinylamino)alkanesulfonanilide congeners bearing hydrophilic functionality” (J Med Chem, 1977).

Take `O=[N+]([O-])c1ccc2c(Nc3ccc(N4CCNCC4)cc3)c3ccccc3nc2c1`: the ILS (in general, how much longer treated animals lived than controls) in the data set on L1210 [1] is on record as more than 25%. This molecule also returned a Rm in data set [2] of -0.81. Besides, in the data set on Mus musculus, the Activity is 15 mg/kg.
For `CNC(=O)Nc1ccc(Nc2c3ccccc3nc3ccccc23)cc1`, the figures for the ILS in the data set on L1210 [1] and in the data set on L1210 [3] were 112% and more than 25%, respectively. Also, the Rm in data set [2] is 0.25. Besides, in the data set on Mus musculus, the Activity amounted to 60 mg/kg.
Consider `COc1cc(NS(C)(=O)=O)ccc1Nc1c2ccccc2nc2c(C(N)=O)cccc12.Cl`, for which the ILS was found to be 140% with L1210 [1] and 36% in the data set on L1210 [3]. The molecule further registered a Rm in data set [2] of -0.27. For the same molecule, in the data set on Mus musculus, the Activity turned out to be 25 mg/kg.
Consider `CNC(=O)c1cccc2c(Nc3ccc(NS(C)(=O)=O)cc3OC)c3ccccc3nc12.Cl`, for which the ILS stood at 166% with L1210 [1] and 59% in the data set on L1210 [3]. The Rm in data set [2] is 0.06. In addition, in the data set on Mus musculus, the Activity amounted to 8.3 mg/kg.
As for `COc1cc(NS(C)(=O)=O)ccc1Nc1c2ccccc2nc2c(C(=O)N(C)C)cccc12.Cl`, the ILS is 84% with L1210 [1] and 61% with L1210 [3]. The Rm in data set [2] is given as 0.09. Further, the Activity in the data set with Mus musculus was 15 mg/kg.
For `COc1cc(NS(C)(=O)=O)ccc1Nc1c2ccccc2nc2c(C(=O)NCC(N)=O)cccc12.Cl`, in that order: 105%, 41%, -0.54 and 62 mg/kg.
With `COc1cc(NS(C)(=O)=O)ccc1Nc1c2ccccc2nc2c(C(=O)NCC(O)CO)cccc12.Cl` (configuration not stated), in the data set with L1210 [1], the ILS is listed as 72%. In data set [2], this molecule had a Rm of -0.36. Also, the Activity with Mus musculus came to 92 mg/kg.
Take `Br.CS(=O)(=O)N(CC(O)CO)c1ccc(Nc2c3ccccc3nc3ccccc23)cc1` (configuration not stated): the ILS with L1210 [1] is reported as more than 25%. Further, in data set [2], the Rm is -0.03. For the same molecule, in the data set on Mus musculus, the Activity came out at 65 mg/kg.
For the molecule `COc1ccc(Nc2c3ccccc3nc3cc([N+](=O)[O-])ccc23)cc1.Cl`, in the data set with L1210 [1], the ILS is reported as 33%. Further, the Rm in data set [2] is 0.49. Also, the Activity in the data set on Mus musculus is 90 mg/kg.
On the same counts, the results for `COc1ccc(Nc2c3ccccc3nc3cc(N)ccc23)cc1.Cl` are 66%, 0.31 and 15 mg/kg.
On to `Br.CN1CCN(c2ccc(Nc3c4ccccc4nc4cc([N+](=O)[O-])ccc34)cc2)CC1`, for which the ILS in the data set with L1210 [1] was more than 25%. Further, the Rm in data set [2] was -0.78. Also, the Activity in the data set on Mus musculus worked out at 60 mg/kg.
Take `Br.c1ccc2c(Nc3ccc(N4CCNCC4)cc3)c3ccccc3nc2c1`: the ILS in the data set on L1210 [1] was more than 25%. This molecule also yielded a Rm in data set [2] of -0.8. In addition, the Activity with Mus musculus worked out at 15 mg/kg.
Turning to `Br.CN1CCN(c2ccc(Nc3c4ccccc4nc4ccccc34)cc2)CC1`, in the data set with L1210 [1], the ILS was more than 25%. Besides, the Rm in data set [2] was -0.68. Also, in the data set on Mus musculus, the Activity is 50 mg/kg.
Take `CC(=O)N1CCN(c2ccc(Nc3c4ccccc4nc4ccccc34)cc2)CC1.Cl`: the ILS in the data set with L1210 [1] is 81%. The molecule also registered a Rm in data set [2] of 0.23. Moreover, the Activity in the data set with Mus musculus was 75 mg/kg.
For the molecule `CS(=O)(=O)N1CCN(c2ccc(Nc3c4ccccc4nc4ccccc34)cc2)CC1.Cl`, the ILS with L1210 [1] was 69%. Moreover, the Rm in data set [2] was 0.21. Also, in the data set with Mus musculus, the Activity amounted to 200 mg/kg.
Consider `Cl.NC(=O)N1CCN(c2ccc(Nc3c4ccccc4nc4ccccc34)cc2)CC1`, for which, in the data set with L1210 [1], the ILS is reported as 78%. The Rm in data set [2] is -0.11. Also, the Activity in the data set on Mus musculus is 37 mg/kg.
Consider `CCOC(=O)NNc1ccc(Nc2c3ccccc3nc3ccccc23)cc1.Cl`, for which the ILS in the data set with L1210 [1] was 67%. The molecule further registered a Rm in data set [2] of 0.41. Further, in the data set with Mus musculus, the Activity is 25 mg/kg.
For `CNC(=O)Nc1ccc(Nc2c3ccccc3nc3ccccc23)c(OC)c1.Cl`, in that order: 72%, 0.51 and 50 mg/kg.
`CCOC(=O)N1CCN(C(=O)Nc2ccc(Nc3c4ccccc4nc4ccccc34)cc2)CC1.Cl`: in the data set with L1210 [1], the ILS is recorded as 29%. This molecule displayed a Rm in data set [2] of 0.59. For the same molecule, in the data set with Mus musculus, the Activity worked out at 50 mg/kg.
With `COC(=O)NNC(=O)Nc1ccc(Nc2c3ccccc3nc3ccccc23)cc1.Cl`, the ILS in the data set with L1210 [1] is recorded as 67%. This molecule also had a Rm in data set [2] of -0.04. For the same molecule, in the data set on Mus musculus, the Activity is more than 500 mg/kg.
Turning to `Cl.O=C(Nc1ccc(Nc2c3ccccc3nc3ccccc23)cc1)OCC(O)CO` (configuration not stated), the ILS in the data set on L1210 [1] is listed as 63%; in the data set on L1210 [3] it was more than 25%. Also, the Rm in data set [2] is recorded as -0.06. In the data set on Mus musculus, the Activity worked out at 25 mg/kg.
For `CC(=O)NCCS(=O)(=O)Nc1ccc(Nc2c3ccccc3nc3ccccc23)cc1.Cl`, in that order: 94%, more than 25%, -0.06 and 50 mg/kg.
With `COC(=O)NCCS(=O)(=O)Nc1ccc(Nc2c3ccccc3nc3ccccc23)cc1.Cl`, the ILS in the data set with L1210 [1] is listed as 67%. In data set [2], the Rm is 0.24. Besides, in the data set on Mus musculus, the Activity is more than 500 mg/kg.
Regarding `CS(=O)(=O)NCCS(=O)(=O)Nc1ccc(Nc2c3ccccc3nc3ccccc23)cc1.Cl`, the ILS in the data set on L1210 [1] was determined as 33%. In data set [2], this molecule displayed a Rm of -0.14. In addition, the Activity in the data set with Mus musculus was found to be 110 mg/kg.
`Cl.NC(=O)NCCS(=O)(=O)Nc1ccc(Nc2c3ccccc3nc3ccccc23)cc1`: the ILS in the data set on L1210 [1] is recorded as 53%; in the data set on L1210 [3], more than 25%. The Rm in data set [2] is recorded as -0.21. Moreover, the Activity in the data set on Mus musculus was 200 mg/kg.
For `Cl.O=C1CNC(=O)N1CCS(=O)(=O)Nc1ccc(Nc2c3ccccc3nc3ccccc23)cc1`, in that order: 51%, more than 25%, -0.19 and 160 mg/kg.
As for `CC(=O)N(C)CCS(=O)(=O)Nc1ccc(Nc2c3ccccc3nc3ccccc23)cc1.Cl`, the ILS in the data set with L1210 [1] was 54%. In data set [2], the Rm was determined as 0.05. The Activity in the data set with Mus musculus is 200 mg/kg.
Consider `CC(=O)NCCCS(=O)(=O)Nc1ccc(Nc2c3ccccc3nc3ccccc23)cc1.Cl`, for which, in the data set on L1210 [1], the ILS was 26%. In addition, the Rm in data set [2] is on record as -0.01. Also, in the data set with Mus musculus, the Activity was more than 500 mg/kg.
On the same counts, the results for `Cl.O=C1CCS(=O)(=O)N1c1ccc(Nc2c3ccccc3nc3ccccc23)cc1` are 33%, 0.13 and 200 mg/kg.
Take `Cl.O=C(O)CCS(=O)(=O)Nc1ccc(Nc2c3ccccc3nc3ccccc23)cc1`: the ILS in the data set with L1210 [1] is more than 25%. The same molecule displayed a Rm in data set [2] of 0.1. The Activity in the data set with Mus musculus stood at 350 mg/kg.
`COC(=O)CCS(=O)(=O)Nc1ccc(Nc2c3ccccc3nc3ccccc23)cc1.Cl` gave a Rm in data set [2] of 0.57. Also, the Activity in the data set with Mus musculus was more than 500 mg/kg. Further, the increase in lifespan (ILS) in the data set with L1210 [3] is reported as more than 25%.
In the case of `Cl.NC(=O)CCS(=O)(=O)Nc1ccc(Nc2c3ccccc3nc3ccccc23)cc1`, the ILS in the data set on L1210 [1] turned out to be 67%. This molecule also had a Rm in data set [2] of -0.34. Besides, the Activity in the data set on Mus musculus is more than 500 mg/kg.
On the same counts, the results for `CN(C)C(=O)CCS(=O)(=O)Nc1ccc(Nc2c3ccccc3nc3ccccc23)cc1.Cl` are 63%, 0.17 and 150 mg/kg.
For `CC(CS(=O)(=O)Nc1ccc(Nc2c3ccccc3nc3ccccc23)cc1)C(N)=O.Cl` (configuration not stated), the ILS with L1210 [1] was more than 25%. This molecule had a Rm in data set [2] of -0.11. Also, the Activity in the data set on Mus musculus stood at 50 mg/kg.
Take `COCCS(=O)(=O)Nc1ccc(Nc2c3ccccc3nc3ccccc23)cc1.Cl`: the ILS is 79% in the data set on L1210 [1] and 25% with L1210 [3]. This molecule registered a Rm in data set [2] of 0.21. The Activity with Mus musculus was found to be 280 mg/kg.
With `COc1cc(NS(C)(=O)=O)ccc1Nc1c2ccccc2nc2c(C(=O)N[C@H]3[C@@H](OC)O[C@H](COC(C)=O)[C@@H](OC(C)=O)[C@@H]3OC(C)=O)cccc12.Cl`, the ILS with L1210 [1] is recorded as more than 25%. This molecule also yielded a Rm in data set [2] of 0.62. Also, in the data set with Mus musculus, the Activity was more than 400 mg/kg.
`COc1cc(NS(C)(=O)=O)ccc1Nc1c2ccccc2nc2c(C(=O)N[C@H]3[C@@H](OC)O[C@H](CO)[C@@H](O)[C@@H]3O)cccc12.Cl`: the ILS is reported as 100% in the data set with L1210 [1] and 49% with L1210 [3]. The Rm in data set [2] is -0.57. In addition, the Activity in the data set on Mus musculus amounted to 180 mg/kg.
In the case of `Br.COc1cc(NS(C)(=O)=O)ccc1Nc1c2ccccc2nc2cc(CCC(N)=O)ccc12`, the ILS in the data set on L1210 [1] worked out at 58%. Moreover, the Rm in data set [2] is recorded as -0.25. Besides, the Activity in the data set with Mus musculus is 125 mg/kg.
`COc1cc(NS(C)(=O)=O)ccc1Nc1c2ccc(I)cc2nc2c(OCC(O)CO)cccc12.Cl` (configuration not stated) yielded a Rm in data set [2] of 0.06. The Activity in the data set on Mus musculus stood at 62 mg/kg. Besides, the ILS with L1210 [3] is more than 25%.
As for `CS(=O)(=O)Nc1ccc(Nc2c3ccccc3nc3ccccc23)cc1`, the results for the ILS with L1210 [1] and with L1210 [3] were 107% and 28%, respectively. The molecule further had a Rm in data set [2] of 0. In the data set on Mus musculus, the Activity was determined as 45 mg/kg.
